Legend:
Human alphaherpesvirus 3 [1] = test: Antiviral activity against […] expressing thymidine kinase infected in HEL cells assessed as reduction of virus plaque formation after 4 days; assay type: functional, cell-based; conditions: Human alphaherpesvirus 3, strain Oka vaccine, 96 h
[2] = tested on: Human immunodeficiency virus 1; test: Antiviral activity against HIV1 infected in human CEM cells assessed as inhibition of virus-induced cytopathic effect after 4 days; assay type: functional, organism-based; conditions: Human immunodeficiency virus 1, CCRF-CEM, 96 h
Procedure, shortened: (§1)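 CEM T-lymphocytes (~3 × 10^5 cells/ml) were infected with HIV-1 IIIB or HIV-2 ROD at ~100 CCID50, then immediately plated with a range of compound concentrations. Giant cell formation was scored microscopically after 4 days at 37 °C. Cytostatic activity was tested in parallel in uninfected CEM cells.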

[3] = Cytotoxicity against human HEL cells assessed as minimum compound concentration required to causes microscopically detectable alteration of normal cell morphology; assay type: cell-based
Procedure, shortened: (§2)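 Confluent, non-proliferating cell cultures were exposed to the compounds. The endpoint was the minimum concentration producing a microscopically detectable alteration of normal cell morphology.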

Influenza A virus [4] = test: Antiviral activity against Influenza A virus H1N1 infected in MDCK cells assessed as reduction visual scoring of virus-induced cytopathogenicity after 4 days; assay type: functional, organism-based; conditions: 96 h
Procedure, shortened: (§3)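 MDCK monolayers infected with 100 CCID50 of influenza A (H1N1 or H3N2) or influenza B, with varying compound concentrations. Cytopathicity read when untreated infected controls reached complete CPE.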

Sindbis virus = test: Antiviral activity against Sindbis virus infected in african green monkey Vero cells assessed as inhibition of virus-induced cytopathogenicity after 4 days; assay type: functional, organism-based; conditions: 96 h
Procedure, shortened: (§4)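 Confluent HEL, Vero or HeLa monolayers were inoculated with 100 CCID50 of virus in the presence of varying concentrations of compound. Cytopathicity was scored when it reached completion in untreated, virus-infected control cultures.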

[5] = tested on: Respiratory syncytial virus; test: Antiviral activity against Respiratory syncytial virus infected in human HeLa cells assessed as inhibition of virus-induced cytopathogenicity after 4 days; assay type: functional, organism-based; conditions: 96 h; procedure, shortened: as §4
Plasmodium falciparum [6] = test: Resistant factor, ratio of IC50 for chloroquine-resistant Plasmodium falciparum K1 to IC50 for chloroquine-sensitive Plasmodium falciparum 3D7; assay type: functional
Procedure, shortened: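 Resistance factor computed as IC50 against K1 divided by IC50 against 3D7, both from the [3H]hypoxanthine incorporation assay.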

[7] = tested on: Vesicular stomatitis virus; test: Antiviral activity against Vesicular stomatitis virus infected in HeLa cells assessed as inhibition of virus-induced cytopathogenicity after 4 days; assay type: functional, organism-based; conditions: 96 h
Procedure, shortened: (§5)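 Confluent HEL or HeLa monolayers infected with 100 CCID50 of virus in the presence of varying compound concentrations.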

Plasmodium falciparum [8] = test: Antiplasmodial activity chloroquine-sensitive Plasmodium falciparum 3D7 infected in human A+ erythrocytes assessed as inhibition of [3H]-hypoxanthine incorporation after 24 hrs by scintillation counting; assay type: functional, organism-based
[9] = Inhibition of beta-hematin formation assessed as Ferriprotoporphyrin IX biomineralisation at 1 mg/ml after 24 hrs; assay type: functional
Procedure, shortened: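 Hemin chloride (0.5 mg/ml in DMSO) mixed with 0.5 M sodium acetate buffer pH 4.4 and drug or solvent control, incubated 37 °C for 24 h. Pellet washed with DMSO to remove unreacted hemin, dissolved in 0.1 N NaOH, absorbance read at 405 nm; percent inhibition relative to control. Highest concentration tested 1 mg/ml.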

Human respirovirus 3 = test: Antiviral activity against Parainfluenza-3 virus infected in african green monkey Vero cells assessed as inhibition of virus-induced cytopathogenicity after 4 days; assay type: functional, organism-based; conditions: Human respirovirus 3, Vero, 96 h; procedure, shortened: as §4
[10] = Cytotoxicity against african green monkey Vero cells assessed as minimum compound concentration required to causes microscopically detectable alteration of normal cell morphology; assay type: cell-based; conditions: chlorocebus sabaeus; procedure, shortened: as §2
Influenza A virus [11] = test: Antiviral activity against Influenza A virus H3N2 infected in MDCK cells assessed as reduction visual scoring of virus-induced cytopathogenicity after 4 days; assay type: functional, organism-based; conditions: 96 h; procedure, shortened: as §3
Influenza B virus [12] = test: Antiviral activity against Influenza B virus infected in MDCK cells assessed as reduction visual scoring of virus-induced cytopathogenicity after 4 days; assay type: functional, organism-based; conditions: 96 h; procedure, shortened: as §3
Human alphaherpesvirus 3 [13] = test: Antiviral activity against thymidine kinase-deficient […] infected in HEL cells assessed as reduction of virus plaque formation after 4 days; assay type: functional, organism-based; conditions: Human alphaherpesvirus 3, 07-1, HEL, 96 h
[14] = Cytotoxicity against MDCK cells assessed as minimum compound concentration required to causes microscopically detectable alteration of normal cell morphology; assay type: cell-based, Canis lupus familiaris; conditions: dog; procedure, shortened: as §2
Coxsackievirus B4 [15] = test: Antiviral activity against Coxsackie virus B4 infected in african green monkey Vero cells assessed as inhibition of virus-induced cytopathogenicity after 4 days; assay type: functional, organism-based; conditions: Enterovirus B, 96 h; procedure, shortened: as §4
Human betaherpesvirus 5 [16] = test: Antiviral activity against Cytomegalovirus AD-169 infected in HEL cells assessed as inhibition of virus plaque formation after 4 days; assay type: functional, organism-based; conditions: Human betaherpesvirus 5, AD169, HEL, 96 h
Human betaherpesvirus 5 [17] = test: Antiviral activity against Human cytomegalovirus Davis infected in HEL cells assessed as inhibition of virus plaque formation after 4 days; assay type: functional, organism-based; conditions: Human betaherpesvirus 5, Davis, 96 h
Influenza A virus [18] = test: Antiviral activity against Influenza A virus H1N1 infected in MDCK cells assessed as inhibition of virus-induced cytopathogenicity after 4 days by colorimetric formazan-based MTS assay; assay type: functional, organism-based; conditions: 96 h
[19] = Cytotoxicity against cat CRFK cells assessed as cell viability by colorimetric formazan-based MTS assay; design: species or system Felis catus; conditions: crfk
[20] = tested on: Mammalian orthoreovirus 1; test: Antiviral activity against Reovirus-1 infected in african green monkey Vero cells assessed as inhibition of virus-induced cytopathogenicity after 4 days; assay type: functional, organism-based; conditions: Mammalian orthoreovirus 1, Vero, 96 h; procedure, shortened: as §4
Felid alphaherpesvirus 1 = test: Antiviral activity against Feline herpesvirus infected in cat CRFK cells assessed as inhibition of virus-induced cytopathic effect after 4 days by colorimetric formazan-based MTS assay; assay type: functional, organism-based; conditions: Felid alphaherpesvirus 1, CRFK, 96 h
[21] = Selectivity index, ratio of CC50 for MDCK cells to IC50 for chloroquine-resistant Plasmodium falciparum K1; assay type: functional
Procedure, shortened: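 Selectivity index computed as MTS-based CC50 on MDCK cells divided by IC50 against P. falciparum K1.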

Punta Toro virus = test: Antiviral activity against Punta Toro virus infected in african green monkey Vero cells assessed as inhibition of virus-induced cytopathogenicity after 4 days; assay type: functional, organism-based; conditions: 96 h; procedure, shortened: as §4
Influenza B virus [22] = test: Antiviral activity against Influenza B virus infected in MDCK cells assessed as inhibition of virus-induced cytopathogenicity after 4 days by colorimetric formazan-based MTS assay; assay type: functional, organism-based; conditions: 96 h
Human alphaherpesvirus 1 [23] = test: Antiviral activity against HSV1 KOS infected in HEL cells assessed as inhibition of virus-induced cytopathogenicity after 4 days; assay type: functional, organism-based; conditions: Human alphaherpesvirus 1, KOS, 96 h; procedure, shortened: as §5
Coxsackievirus B4 [24] = test: Antiviral activity against Coxsackie virus B4 infected in human HeLa cells assessed as inhibition of virus-induced cytopathogenicity after 4 days; assay type: functional, organism-based; conditions: Enterovirus B, 96 h; procedure, shortened: as §4
[25] = tested on: Vesicular stomatitis virus; test: Antiviral activity against Vesicular stomatitis virus infected in HEL cells assessed as inhibition of virus-induced cytopathogenicity after 4 days; assay type: functional, organism-based; conditions: 96 h; procedure, shortened: as §5
Influenza A virus [26] = test: Antiviral activity against Influenza A virus H3N2 infected in MDCK cells assessed as inhibition of virus-induced cytopathogenicity after 4 days by colorimetric formazan-based MTS assay; assay type: functional, organism-based; conditions: 96 h
Human alphaherpesvirus 2 = test: Antiviral activity against HSV2 G infected in HEL cells assessed as inhibition of virus-induced cytopathogenicity after 4 days; assay type: functional, organism-based; conditions: Human alphaherpesvirus 2, strain G, 96 h; procedure, shortened: as §4
MDCK = test: Cytotoxicity against MDCK cells assessed as cell viability by colorimetric formazan-based MTS assay; design: species or system Canis lupus familiaris; conditions: dog, mdck
Procedure, shortened: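 Cytotoxicity on MDCK cells; 50% cytotoxic concentration from cell viability measured by colorimetric formazan-based MTS assay.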

[27] = tested on: Feline infectious peritonitis virus; test: Antiviral activity against FIPV infected in cat CRFK cells assessed as inhibition of virus-induced cytopathic effect after 4 days by colorimetric formazan-based MTS assay; assay type: functional, cell-based; conditions: Alphacoronavirus 1, CRFK, 96 h
[28] = tested on: Human immunodeficiency virus 2; test: Antiviral activity against HIV2 infected in human CEM cells assessed as inhibition of virus-induced cytopathic effect after 4 days; assay type: functional, organism-based; conditions: Human immunodeficiency virus 2, CCRF-CEM, 96 h; procedure, shortened: as §1
HeLa = test: Cytotoxicity against human HeLa cells assessed as cell viability by colorimetric formazan-based MTS assay
[29] = Cytotoxicity against human HeLa cells assessed as minimum compound concentration required to causes microscopically detectable alteration of normal cell morphology; assay type: cell-based; procedure, shortened: as §2
Plasmodium falciparum [30] = test: Antiplasmodial activity chloroquine-resistant Plasmodium falciparum K1 infected in human A+ erythrocytes assessed as inhibition of [3H]-hypoxanthine incorporation after 24 hrs by scintillation counting; assay type: functional, organism-based
Human alphaherpesvirus 1 [31] = test: Antiviral activity against thymidine kinase-deficient acyclovir-resistant HSV1 KOS infected in HEL cells assessed as inhibition of virus-induced cytopathogenicity after 4 days; assay type: functional, organism-based; conditions: Human alphaherpesvirus 1, KOS, 96 h; procedure, shortened: as §5
[32] = Inhibition of beta-hematin formation assessed as Ferriprotoporphyrin IX biomineralisation after 24 hrs; assay type: functional
Procedure, shortened: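 Hemin (0.5 mg/ml in DMSO) was mixed with 0.5 M sodium acetate pH 4.4 and compound, then incubated for 24 h at 37 °C. The pellet was washed with DMSO to remove unreacted hemin and dissolved in 0.1 N NaOH, with A405 read. Percent inhibition was taken versus solvent control, and IC50 by curve fitting.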

SMILES | EC50 (Human alphaherpesvirus 3 [1]) [µM] | EC50 [2] [µM] | MCC [3] [µM] | EC50 (Influenza A virus [4]) [µM] | EC50 (Sindbis virus) [µM] | EC50 [5] [µM] | Ratio IC50 (Plasmodium falciparum [6]) | EC50 [7] [µM] | IC50 (Plasmodium falciparum [8]) [µM] | inhibition [9] [%] | EC50 (Human respirovirus 3) [µM] | MCC [10] [µM] | EC50 (Influenza A virus [11]) [µM] | EC50 (Influenza B virus [12]) [µM] | EC50 (Human alphaherpesvirus 3 [13]) [µM] | MCC [14] [nM] | EC50 (Coxsackievirus B4 [15]) [µM] | EC50 (Human betaherpesvirus 5 [16]) [µM] | EC50 (Human betaherpesvirus 5 [17]) [µM] | EC50 (Influenza A virus [18]) [µM] | also measured
CCOC(=O)c1c(C)nc(NCCNc2ccnc3cc(Cl)ccc23)nc1-c1ccccc1 | > 4 | > 2 | 20 | > 0.16 | > 4 | > 4 | 6.43 | > 4 | 0.0217 | 96 | > 4 | 20 | > 0.16 | > 0.16 | > 20 | 800 | > 4 | > 4 | > 4 | > 0.16 | CC50 [19]: 7.3 µM; EC50 [20]: > 4 µM; EC50 (Felid alphaherpesvirus 1): > 4 µM; Ratio CC50/IC50 [21]: 10.04; EC50 (Punta Toro virus): > 4 µM; EC50 (Influenza B virus [22]): > 0.16 µM; EC50 (Human alphaherpesvirus 1 [23]): > 4 µM; EC50 (Coxsackievirus B4 [24]): > 4 µM; EC50 [25]: > 4 µM; EC50 (Influenza A virus [26]): > 0.16 µM; EC50 (Human alphaherpesvirus 2): > 4 µM; CC50 (MDCK): 1.4 µM; EC50 [27]: > 4 µM; EC50 [28]: > 2 µM; CC50 (HeLa): 7.9 µM; MCC [29]: 20 µM; IC50 (Plasmodium falciparum [30]): 0.139 µM; EC50 (Human alphaherpesvirus 1 [31]): > 4 µM
C=C[C@H]1CN2CC[C@H]1C[C@H]2[C@H](O)c1ccnc2ccc(OC)cc12 [QUININE] |  |  |  |  |  |  |  |  |  |  |  |  |  |  |  |  |  |  |  |  | IC50 [32]: 324 µM
CCOC(=O)c1c(C)nc(NCCCCNc2ccnc3cc(Cl)ccc23)nc1C | 9.26 | > 2 | > 20 | > 0.8 | > 20 | > 20 | 39.422 | > 20 | 0.0421 | 100 | > 20 | 100 | > 0.8 | > 0.8 | > 20 | 4000 | > 20 | > 4 | 5.23 | > 0.8 | CC50 [19]: 14.5 µM; EC50 [20]: > 20 µM; EC50 (Felid alphaherpesvirus 1): > 4 µM; Ratio CC50/IC50 [21]: 0.48; EC50 (Punta Toro virus): > 20 µM; EC50 (Influenza B virus [22]): > 0.8 µM; EC50 (Human alphaherpesvirus 1 [23]): > 100 µM; EC50 (Coxsackievirus B4 [24]): > 20 µM; EC50 [25]: > 100 µM; EC50 (Influenza A virus [26]): > 0.8 µM; EC50 (Human alphaherpesvirus 2): > 20 µM; CC50 (MDCK): 0.8 µM; EC50 [27]: > 4 µM; EC50 [28]: > 2 µM; CC50 (HeLa): 6.07 µM; MCC [29]: ≥ 20 µM; IC50 (Plasmodium falciparum [30]): 1.66 µM; EC50 (Human alphaherpesvirus 1 [31]): > 100 µM

— ChEMBL document CHEMBL2021854, “2-Aminopyrimidine based 4-aminoquinoline anti-plasmodial agents. Synthesis, biological activity, structure-activity relationship and mode of action studies” (Eur J Med Chem, 2012)
